ChEMBL document CHEMBL3864163, “I. Discovery of a novel series of CXCR3 antagonists. Multiparametric optimization of N,N-disubstituted benzylamines” (Bioorg Med Chem Lett, 2016)

Key:
[1] = target: T1, C-X-C chemokine receptor type 3 (Homo sapiens) (UniProt P49682); test: Displacement of [125I]-CXCL10 from human recombinant CXCR3 transfected in Flp-In-CHO cell membranes at 10 uM after 60 mins by gamma counting method relative to control
T1 sequence (whole entry): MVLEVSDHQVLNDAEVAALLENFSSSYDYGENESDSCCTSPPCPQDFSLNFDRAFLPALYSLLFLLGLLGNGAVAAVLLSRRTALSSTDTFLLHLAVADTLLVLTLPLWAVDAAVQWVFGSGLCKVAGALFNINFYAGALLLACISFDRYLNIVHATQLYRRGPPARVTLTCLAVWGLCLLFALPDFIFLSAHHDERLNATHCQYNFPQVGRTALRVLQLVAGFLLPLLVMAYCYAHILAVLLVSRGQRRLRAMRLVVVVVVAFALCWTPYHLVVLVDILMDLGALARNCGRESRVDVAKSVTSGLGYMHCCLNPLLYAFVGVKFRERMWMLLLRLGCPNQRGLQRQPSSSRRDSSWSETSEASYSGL

[2] = Apparent permeability across human Caco2 cells after 2 hrs by LC-MS method; assay type: ADME, cell-based; conditions: Caco-2
How it was run: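 Caco-2 monolayers checked for integrity, then dosed alongside high- and low-permeability controls. Apical and basal samples taken at 2 h. Four transport conditions: A-B at pH 6.5/7.4 (0% or 0.5% BSA apical, 5% BSA basal), and A-B and B-A at pH 7.4/7.4 (0.5% BSA both sides). Compound quantified by LC/MS. Rapid transport defined as Papp >20 nm/s.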

[3] = target: Mu-type opioid receptor (Homo sapiens) (UniProt P35372); test: Displacement of [3H]DAMGO from recombinant human mu opioid receptor expressed in HEK293 cells at 10 uM after 60 mins by scintillation counting method relative to control; assay type: cell-based
Mu-type opioid receptor (Homo sapiens), sequence (P35372 whole entry): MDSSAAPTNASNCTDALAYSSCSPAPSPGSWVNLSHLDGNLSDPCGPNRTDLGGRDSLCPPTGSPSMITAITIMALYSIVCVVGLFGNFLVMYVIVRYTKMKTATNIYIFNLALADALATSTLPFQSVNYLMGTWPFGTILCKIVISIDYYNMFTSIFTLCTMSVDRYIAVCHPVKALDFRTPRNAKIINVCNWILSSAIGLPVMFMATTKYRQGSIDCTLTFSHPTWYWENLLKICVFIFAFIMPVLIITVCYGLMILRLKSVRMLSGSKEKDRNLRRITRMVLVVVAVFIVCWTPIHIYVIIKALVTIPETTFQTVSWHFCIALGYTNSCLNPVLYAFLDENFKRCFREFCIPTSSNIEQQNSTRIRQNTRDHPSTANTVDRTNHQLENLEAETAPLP

[4] = Metabolic stability in human liver microsomes assessed as parent compound remaining in presence of NADPH by LC-MS/MS method; assay type: ADME
How it was run: (§1)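 Compound incubated with liver microsomes (human or mouse) plus NADPH at 37 °C. Loss of parent was followed by LC-MS-MS and reported as percent. Stability bands: low <40%, medium 40–60%, high >60%.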

[5] = Absolute oral bioavailability in Balb/c mouse at 10 mg/kg; assay type: ADME, organism-based; conditions: in vivo
How it was run: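 Male Balb/c mice dosed once orally at 10 mg/kg and once intravenously at 3 mg/kg. Either 4 animals per route were profiled individually, or sparse sampling used 24 mice with 3 per time point for mean profiles. Absolute oral bioavailability was derived from the two routes.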

[6] = Metabolic stability in mouse liver microsomes assessed as parent compound remaining in presence of NADPH by LC-MS/MS method; assay type: ADME; how it was run: as §1
[7] = target: T2, Muscarinic acetylcholine receptor M2 (Homo sapiens) (UniProt P08172); test: Displacement of [3H]AF-DX384 from recombinant human muscarinic M2 receptor expressed in CHO cells at 10 uM after 60 mins by scintillation counting method relative to control; assay type: cell-based
T2 sequence (whole entry): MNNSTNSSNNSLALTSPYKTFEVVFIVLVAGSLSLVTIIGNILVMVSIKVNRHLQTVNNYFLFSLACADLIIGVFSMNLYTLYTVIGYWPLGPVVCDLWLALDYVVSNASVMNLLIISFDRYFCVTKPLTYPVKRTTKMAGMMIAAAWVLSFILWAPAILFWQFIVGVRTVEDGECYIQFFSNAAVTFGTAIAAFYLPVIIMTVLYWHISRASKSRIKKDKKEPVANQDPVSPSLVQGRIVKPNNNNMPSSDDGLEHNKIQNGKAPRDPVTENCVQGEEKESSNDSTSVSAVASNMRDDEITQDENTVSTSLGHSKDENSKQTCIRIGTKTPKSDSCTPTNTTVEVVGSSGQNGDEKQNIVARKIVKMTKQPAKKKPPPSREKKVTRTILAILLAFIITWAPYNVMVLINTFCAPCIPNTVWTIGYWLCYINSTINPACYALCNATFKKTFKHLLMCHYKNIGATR

[8] = Intrinsic clearance in human hepatocytes assessed per 10^6 cells at 5 uM; assay type: ADME, cell-based, Hepatocyte
[9] = target: T3, C-X-C chemokine receptor type 3 (Homo sapiens, UniProt P49682); test: Displacement of [125I]-CXCL10 from human recombinant CXCR3 transfected in Flp-In-CHO cell membranes after 60 mins by gamma counting method
T3 sequence (P49682 whole entry): T1 sequence (whole entry)

[10] = Chemical stability of the compound in 1:1 acetonitrile-water at pH 6.5 after 48 hrs by LC-MS method; assay type: physicochemical; conditions: buffer, pH 6.5, 48 h
[11] = target: T4, Muscarinic acetylcholine receptor M1 (Homo sapiens) (UniProt P11229); test: Displacement of [3H]pirenzepine from recombinant human muscarinic M1 receptor expressed in CHO cells at 10 uM after 60 mins by scintillation counting method relative to control; assay type: cell-based
T4 sequence (whole entry): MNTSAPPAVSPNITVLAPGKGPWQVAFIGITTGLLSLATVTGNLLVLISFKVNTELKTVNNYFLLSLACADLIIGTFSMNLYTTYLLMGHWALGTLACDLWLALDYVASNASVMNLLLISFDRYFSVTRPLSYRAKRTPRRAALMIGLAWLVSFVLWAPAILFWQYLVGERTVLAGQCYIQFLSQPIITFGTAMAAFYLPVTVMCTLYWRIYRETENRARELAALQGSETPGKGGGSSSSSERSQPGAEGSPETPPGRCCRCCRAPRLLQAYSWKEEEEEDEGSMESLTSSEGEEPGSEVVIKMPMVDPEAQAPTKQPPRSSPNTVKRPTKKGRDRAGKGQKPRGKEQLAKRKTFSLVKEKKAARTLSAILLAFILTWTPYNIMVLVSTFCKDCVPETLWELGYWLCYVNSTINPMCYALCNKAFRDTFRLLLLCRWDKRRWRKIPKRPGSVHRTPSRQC

[12] = target: T5, Alpha-1A adrenergic receptor (Homo sapiens) (UniProt P35348); test: Displacement of [3H]prazosin from recombinant human alpha 1A adrenergic receptor expressed in CHO cells at 10 uM after 60 mins by scintillation counting method relative to control; assay type: cell-based
T5 sequence (whole entry): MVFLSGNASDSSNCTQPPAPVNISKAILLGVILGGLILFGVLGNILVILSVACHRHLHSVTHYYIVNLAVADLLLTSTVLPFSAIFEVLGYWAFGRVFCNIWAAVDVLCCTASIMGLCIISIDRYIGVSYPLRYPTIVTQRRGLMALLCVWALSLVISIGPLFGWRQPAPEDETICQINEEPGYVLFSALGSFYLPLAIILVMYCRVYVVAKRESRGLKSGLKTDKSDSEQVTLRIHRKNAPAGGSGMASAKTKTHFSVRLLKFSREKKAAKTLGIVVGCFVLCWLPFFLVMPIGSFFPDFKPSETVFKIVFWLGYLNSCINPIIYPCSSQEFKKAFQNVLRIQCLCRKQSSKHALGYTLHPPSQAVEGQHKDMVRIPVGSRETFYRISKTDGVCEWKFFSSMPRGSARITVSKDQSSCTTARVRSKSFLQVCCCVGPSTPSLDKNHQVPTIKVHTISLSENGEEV

[13] = target: T6, Alpha-2A adrenergic receptor (Homo sapiens) (UniProt P08913); test: Displacement of [3H]RX 821002 from recombinant human alpha 2A adrenergic receptor expressed in CHO cells at 10 uM after 60 mins by scintillation counting method relative to control; assay type: cell-based
T6 sequence (whole entry): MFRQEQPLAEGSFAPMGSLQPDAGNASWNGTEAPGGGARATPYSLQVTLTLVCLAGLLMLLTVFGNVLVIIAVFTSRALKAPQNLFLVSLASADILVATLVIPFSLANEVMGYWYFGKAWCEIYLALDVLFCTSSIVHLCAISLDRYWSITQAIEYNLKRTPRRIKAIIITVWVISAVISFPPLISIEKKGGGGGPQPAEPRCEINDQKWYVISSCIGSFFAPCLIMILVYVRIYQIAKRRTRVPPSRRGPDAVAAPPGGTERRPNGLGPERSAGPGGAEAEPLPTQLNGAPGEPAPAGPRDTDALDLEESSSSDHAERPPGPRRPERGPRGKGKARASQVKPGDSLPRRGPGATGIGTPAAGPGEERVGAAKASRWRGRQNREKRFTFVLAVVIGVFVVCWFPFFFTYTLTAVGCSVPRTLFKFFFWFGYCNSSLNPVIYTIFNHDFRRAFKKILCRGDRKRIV

[14] = target: Histamine H1 receptor (Homo sapiens) (UniProt P35367); test: Displacement of [3H]pyrilamine from recombinant human histamine H1 receptor expressed in HEK293 cells at 10 uM after 60 mins by scintillation counting method relative to control; assay type: cell-based
Histamine H1 receptor (Homo sapiens), sequence (P35367 whole entry): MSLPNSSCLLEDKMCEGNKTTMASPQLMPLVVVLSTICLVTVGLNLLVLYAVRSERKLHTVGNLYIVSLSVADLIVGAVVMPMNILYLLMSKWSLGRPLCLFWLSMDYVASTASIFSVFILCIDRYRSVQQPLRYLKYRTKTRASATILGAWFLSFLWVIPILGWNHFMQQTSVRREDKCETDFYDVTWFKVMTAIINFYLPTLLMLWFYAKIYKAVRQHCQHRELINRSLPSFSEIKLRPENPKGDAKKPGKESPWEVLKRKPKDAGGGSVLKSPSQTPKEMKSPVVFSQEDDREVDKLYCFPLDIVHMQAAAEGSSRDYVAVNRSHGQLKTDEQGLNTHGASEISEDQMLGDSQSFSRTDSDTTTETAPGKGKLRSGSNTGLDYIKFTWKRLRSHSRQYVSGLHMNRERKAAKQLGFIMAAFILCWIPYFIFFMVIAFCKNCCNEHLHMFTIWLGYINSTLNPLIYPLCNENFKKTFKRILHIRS

[15] = target: T3, C-X-C chemokine receptor type 3; test: Antagonist activity at human Galphai4qi4-coupled CXCR3A expressed in engineered CHO cells assessed as inhibition of IP-10-induced calcium mobilization by FLIPR assay; assay type: functional, cell-based

COc1cc(CN(C)C(C)c2ccc3c(c2)CCO3)cc(OCCN2C(=O)CCC2=O)c1 (stereo not drawn)
inhibition [1]: 4%

CC(c1ccc2c(c1)CCO2)N(C)Cc1ccc2c(c1)OC[C@H](CN1C(=O)CCC1=O)O2 (stereo partly drawn)
inhibition [1]: 36%

CC(c1ccc2c(c1)CCO2)N(C)Cc1ccc2c(c1)OCCN2CCN1C(=O)CCC1=O (stereo not drawn)
inhibition [1]: 7%

Cc1cc(CN(C[C@H]2CC[C@H](C(=O)O)CC2)C(C)c2ccc3c(c2)CCO3)ccc1OCCN1C(=O)CCC1=O (stereo partly drawn)
Papp at 2 h [2]: 2.22 ×10⁻⁶ cm/s | inhibition [3]: 78% | Stability [4]: 70% | bioavailability [5]: 4.1% | Stability [6]: 87% | inhibition [7]: 99%

Cc1cc(CN(C[C@H]2CC[C@H](C(=O)O)CC2)[C@@H](C)c2ccc(Cl)cc2)ccc1OCCN1C(=O)CN(C)C1=O
Papp at 2 h [2]: 15.7 ×10⁻⁶ cm/s | CLH [8]: 0.234 mL/h | IC50 [9]: 99 nM | Stability [4]: 63% | bioavailability [5]: 63.3% | Stability [6]: 100%

COc1cc(CN(C[C@H]2CC[C@H](C(=O)O)CC2)C(C)c2ccc3c(c2)CCO3)ccc1OCCN1C(=O)COC1=O (stereo partly drawn)
Papp at 2 h [2]: 1.16 ×10⁻⁶ cm/s | Stability [10]: Unstable | Stability [4]: 88% | Stability [6]: 93%

COc1ccc(CN(C)C(C)c2ccc3c(c2)CCO3)cc1OCCN1C(=O)CCC1=O (stereo not drawn)
inhibition [1]: 18%

COc1cc(CN(C)C(C)c2ccc3c(c2)CCO3)ccc1OCCCN1C(=O)CCC1=O (stereo not drawn)
inhibition [1]: 39%

COc1cc(CN(C[C@H]2CC[C@H](C(=O)O)CC2)[C@@H](C)c2ccc(Cl)cc2)ccc1OCCn1c(=O)ccn(C)c1=O
Papp at 2 h [2]: 8.01 ×10⁻⁶ cm/s | CLH [8]: 0.159 mL/h | Stability [4]: 62% | bioavailability [5]: 26.7% | Stability [6]: 76%

COc1cc(CN(C[C@H]2CC[C@H](C(=O)O)CC2)[C@@H](C)c2ccc(Cl)cc2)ccc1OCCN1C(=O)CCC1=O
Papp at 2 h [2]: 5.28 ×10⁻⁶ cm/s | inhibition [3]: 74% | Stability [4]: 91% | bioavailability [5]: 13.3% | Stability [6]: 91%

COc1cc(CN(C)C(C)c2ccc3c(c2)CCO3)ccc1OCN1C(=O)CCC1=O (stereo not drawn)
inhibition [1]: 8%

COc1cc(CN(C)C(C)c2ccc3c(c2)CCO3)cc(OCCCN2C(=O)CCC2=O)c1 (stereo not drawn)
inhibition [1]: 15%

Cc1cc(CN(C[C@H]2CC[C@H](C(=O)O)CC2)[C@H]2CCc3cc(Cl)ccc32)ccc1OCCN1C(=O)CCC1=O
Papp at 2 h [2]: 8.12 ×10⁻⁶ cm/s | CLH [8]: 0.09 mL/h | inhibition [3]: 87% | Stability [4]: 78% | bioavailability [5]: 69% | Stability [6]: 91% | inhibition [7]: 92% | inhibition [11]: 82%

COc1cc(CN(C[C@H]2CC[C@H](C(=O)O)CC2)[C@H]2CCc3c2ccc(Cl)c3F)ccc1OCCN1C(=O)CCC1=O
Papp at 2 h [2]: 2.97 ×10⁻⁶ cm/s | CLH [8]: 0.031 mL/h | Stability [4]: 73% | bioavailability [5]: 47% | Stability [6]: 81% | inhibition [7]: 16%

Cc1cc(CN(C[C@H]2CC[C@H](C(=O)O)CC2)[C@@H](C)c2ccc(Cl)cc2)ccc1OCCN1C(=O)CCC1=O
inhibition [12]: 71% | Papp at 2 h [2]: 19.5 ×10⁻⁶ cm/s | CLH [8]: 0.138 mL/h | Stability [4]: 73% | bioavailability [5]: 93.5% | Stability [6]: 87% | inhibition [7]: 97%

COc1cc(CN(C[C@H]2CC[C@H](C(=O)O)CC2)[C@H]2CCc3c2ccc(Cl)c3Cl)ccc1OCCN1C(=O)CCC1=O
Papp at 2 h [2]: 5.7 ×10⁻⁶ cm/s | CLH [8]: 0.083 mL/h | Stability [4]: 75% | Stability [6]: 81% | inhibition [7]: 0%

COc1cc(CN(C[C@H]2CC[C@H](C(=O)O)CC2)C2CCc3cc(Cl)ccc32)ccc1OCCN1C(=O)CCC1=O (stereo partly drawn)
inhibition [12]: 52% | Papp at 2 h [2]: 8.98 ×10⁻⁶ cm/s | inhibition [3]: 63 to 64% | IC50 [9]: 24 nM | Stability [4]: 66% | Stability [6]: 78% | inhibition [7]: 0%

COc1cc(CN(C[C@H]2CC[C@H](C(=O)O)CC2)C(C)c2ccc3c(c2)CCO3)ccc1OCCN1C(=O)CSC1=O (stereo partly drawn)
Papp at 2 h [2]: 2.93 ×10⁻⁶ cm/s | inhibition [3]: 94% | Stability [4]: 73% | Stability [6]: 73% | inhibition [7]: 72%

COc1cc(CN(C)C(C)c2ccc3c(c2)CCO3)ccc1OCCN1C(=O)CCC1=O (stereo not drawn)
inhibition [12]: > 65% | Papp at 2 h [2]: 5.62 ×10⁻⁶ cm/s | inhibition [13]: > 65% | inhibition [14]: > 65% | inhibition [3]: > 65% | IC50 [9]: 403 nM | Stability [4]: 53% | IC50 [15]: 74 nM | Stability [6]: 52% | inhibition [7]: > 65%

COc1cc(CN(C[C@H]2CC[C@H](C(=O)O)CC2)[C@H]2CCc3cc(Cl)ccc32)ccc1OCCN1C(=O)CCC1=O
inhibition [12]: 25% | Papp at 2 h [2]: 7.52 ×10⁻⁶ cm/s | CLH [8]: 0.112 mL/h | inhibition [3]: 43% | Stability [4]: 70% | bioavailability [5]: 24% | Stability [6]: 79%
